Source: ChEMBL document CHEMBL4428127, “Discovery of 5-Phenyl-N-(pyridin-2-ylmethyl)-2-(pyrimidin-5-yl)quinazolin-4-amine as a Potent I Kur Inhibitor” (ACS Med Chem Lett, 2016)

Assays:
[1] = target: T1, Potassium voltage-gated channel subfamily A member 5 (Homo sapiens, UniProt P22460); assay: Inhibition of human Kv1.5 transfected in mouse LTK cells at 0.3 uM; format: cell-based
[2] = target: T1, Potassium voltage-gated channel subfamily A member 5; assay: Inhibition of human Kv1.5 transfected in mouse LTK cells; format: cell-based
hERG (KCNH2) [3] = target: T2, hERG (KCNH2) (Homo sapiens, UniProt Q12809); assay: Inhibition of human ERG expressed in HEK293 cells at 1 uM by thallium flux assay; format: cell-based; conditions: HEK293 cells that express hERG
T2 sequence (Q12809 whole entry): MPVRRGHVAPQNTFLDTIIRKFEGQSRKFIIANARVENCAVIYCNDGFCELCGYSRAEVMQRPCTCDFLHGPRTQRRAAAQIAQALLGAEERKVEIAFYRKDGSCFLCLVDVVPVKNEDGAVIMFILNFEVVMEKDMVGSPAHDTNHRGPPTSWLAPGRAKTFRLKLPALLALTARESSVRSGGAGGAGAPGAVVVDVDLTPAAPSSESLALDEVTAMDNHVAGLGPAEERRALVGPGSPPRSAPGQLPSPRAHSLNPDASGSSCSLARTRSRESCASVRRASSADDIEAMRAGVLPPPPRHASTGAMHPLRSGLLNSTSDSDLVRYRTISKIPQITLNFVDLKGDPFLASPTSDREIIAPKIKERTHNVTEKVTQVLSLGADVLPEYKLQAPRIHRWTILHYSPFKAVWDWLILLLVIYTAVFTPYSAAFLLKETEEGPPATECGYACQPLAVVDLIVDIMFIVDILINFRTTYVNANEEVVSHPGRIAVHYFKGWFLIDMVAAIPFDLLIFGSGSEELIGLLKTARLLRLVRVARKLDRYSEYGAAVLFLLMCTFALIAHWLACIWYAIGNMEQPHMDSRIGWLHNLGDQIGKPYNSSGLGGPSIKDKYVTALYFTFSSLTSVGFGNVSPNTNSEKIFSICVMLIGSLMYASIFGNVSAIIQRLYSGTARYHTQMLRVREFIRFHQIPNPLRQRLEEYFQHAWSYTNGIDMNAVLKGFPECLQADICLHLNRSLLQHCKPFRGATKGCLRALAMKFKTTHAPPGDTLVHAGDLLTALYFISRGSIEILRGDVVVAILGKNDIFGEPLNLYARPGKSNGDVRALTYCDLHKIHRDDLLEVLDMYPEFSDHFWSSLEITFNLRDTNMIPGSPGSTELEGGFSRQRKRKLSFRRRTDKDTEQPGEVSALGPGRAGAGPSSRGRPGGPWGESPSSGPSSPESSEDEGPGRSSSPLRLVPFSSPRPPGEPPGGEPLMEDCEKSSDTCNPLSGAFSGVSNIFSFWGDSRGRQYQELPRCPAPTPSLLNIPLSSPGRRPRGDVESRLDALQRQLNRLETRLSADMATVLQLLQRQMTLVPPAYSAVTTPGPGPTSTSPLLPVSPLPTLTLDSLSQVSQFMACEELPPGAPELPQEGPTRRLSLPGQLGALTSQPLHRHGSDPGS

[4] = Clearance in Sprague-Dawley rat hemodynamic/VERP model at 2 mg/kg, iv; format: ADME, organism-based; conditions: in vivo
[5] = Volume of distribution at steady state in Sprague-Dawley rat hemodynamic/VERP model at 2 mg/kg, iv; format: ADME, organism-based; conditions: in vivo, read-out: Vdss
[6] = Half life in Sprague-Dawley rat hemodynamic/VERP model at 2 mg/kg, iv; format: ADME, organism-based; conditions: in vivo
[7] = Half life in Sprague-Dawley rat hemodynamic/VERP model at 5 mg/kg, po; format: ADME, organism-based; conditions: in vivo
[8] = Oral bioavailability in Sprague-Dawley rat hemodynamic/VERP model at 5 mg/kg; format: ADME, organism-based; conditions: in vivo
Rattus norvegicus = assay: Pro-arrhythmic activity in rat assessed as increase in ventricular effective refractory period at 10 mg/kg, iv as 10 mins infusion; format: ADME, organism-based; conditions: in vivo
Procedure, shortened: (§1)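 Rats fitted with a multielectrode catheter in the left ventricle to record ventricular effective refractory period. Dose 10 mg/kg i.v. infused over 10 min, n = 2. Percent VERP increase reported together with the plasma concentration reached.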

Oryctolagus cuniculus = assay: Increase in atrial effective refractory period in rabbit at 3 mg/kg, iv as 30 mins infusion measured at 20 mins; format: functional
Procedure, shortened: (§2)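 Anesthetized rabbits given 3 mg/kg i.v. in DMF vehicle, infused over 30 min, n = 3–4. Atrial ERP, VERP, QTc (Delta QTc cf), systolic and mean blood pressure, and heart rate recorded as change at 20 min. Plasma concentration sampled at the end of infusion.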

[9] = Plasma concentration in rabbit at 3 mg/kg, iv as 30 mins infusion; format: ADME, organism-based, Oryctolagus cuniculus; procedure, shortened: as §2
[10] = Metabolic stability in rat liver microsomes assessed as parent compound remaining at 10 mins; format: ADME, Microsome; conditions: read-out: Stability
Procedure, shortened: (§3)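 Compound incubated with rat or mouse liver microsomes; percent parent remaining measured at 10 min.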

[11] = Metabolic stability in mouse liver microsomes assessed as parent compound remaining at 10 mins; format: ADME, Microsome; conditions: read-out: Stability; procedure, shortened: as §3
Cytochrome P450 2C9 [12] = target: T3, Cytochrome P450 2C9 (Homo sapiens, UniProt P11712); assay: Inhibition of CYP2C9 (unknown origin) at 4 uM; format: ADME
T3 sequence (P11712 whole entry): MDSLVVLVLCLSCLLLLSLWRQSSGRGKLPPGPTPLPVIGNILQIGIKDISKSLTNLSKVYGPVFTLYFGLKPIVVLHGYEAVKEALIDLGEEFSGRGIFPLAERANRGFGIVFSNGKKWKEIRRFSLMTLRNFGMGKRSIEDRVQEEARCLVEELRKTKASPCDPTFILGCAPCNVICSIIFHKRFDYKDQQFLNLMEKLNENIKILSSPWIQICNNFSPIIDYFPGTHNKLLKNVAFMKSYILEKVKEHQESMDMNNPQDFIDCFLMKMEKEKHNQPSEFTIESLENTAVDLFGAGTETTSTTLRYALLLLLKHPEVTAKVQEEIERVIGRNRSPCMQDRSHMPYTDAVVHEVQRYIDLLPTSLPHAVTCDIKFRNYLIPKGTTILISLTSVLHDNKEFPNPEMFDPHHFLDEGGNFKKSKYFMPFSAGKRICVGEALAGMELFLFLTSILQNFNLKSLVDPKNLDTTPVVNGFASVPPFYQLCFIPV

Cytochrome P450 2C19 [13] = target: T4, Cytochrome P450 2C19 (Homo sapiens, UniProt P33261); assay: Inhibition of CYP2C19 (unknown origin) at 3 uM; format: ADME
T4 sequence (P33261 whole entry): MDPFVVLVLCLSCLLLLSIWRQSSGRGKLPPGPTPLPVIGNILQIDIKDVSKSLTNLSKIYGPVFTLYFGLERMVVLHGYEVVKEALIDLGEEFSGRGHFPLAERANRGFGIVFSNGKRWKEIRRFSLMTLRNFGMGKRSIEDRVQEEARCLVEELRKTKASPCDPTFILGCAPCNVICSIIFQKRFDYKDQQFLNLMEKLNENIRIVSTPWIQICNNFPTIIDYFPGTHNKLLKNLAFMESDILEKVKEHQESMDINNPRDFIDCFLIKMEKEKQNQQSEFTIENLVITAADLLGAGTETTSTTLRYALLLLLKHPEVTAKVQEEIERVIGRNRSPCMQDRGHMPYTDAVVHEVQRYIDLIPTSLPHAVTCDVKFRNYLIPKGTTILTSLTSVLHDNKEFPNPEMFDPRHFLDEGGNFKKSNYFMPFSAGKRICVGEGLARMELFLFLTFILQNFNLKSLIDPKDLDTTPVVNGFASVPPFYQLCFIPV

[14] = Toxicity in Sprague-Dawley rat VEPR model assessed as seizures at plasma concentration of 7.7 uM administered at 10 mg/kg, iv; format: organism-based; conditions: in vivo
[15] = Toxicity in rabbit assessed as change in corrected QT time interval at 3 mg/kg as 30 mins infusion; format: organism-based, Oryctolagus cuniculus; conditions: in vivo, iv, 0.5 h; procedure, shortened: as §2
[16] = Toxicity in rabbit assessed as change in systolic blood pressure at 3 mg/kg, iv as 30 mins infusion measured at 20 mins; format: organism-based, Oryctolagus cuniculus; conditions: in vivo; procedure, shortened: as §2
[17] = Toxicity in rabbit assessed as change in mean blood pressure at 3 mg/kg, iv as 30 mins infusion measured at 20 mins; format: organism-based, Oryctolagus cuniculus; conditions: in vivo; procedure, shortened: as §2
[18] = Toxicity in rabbit assessed as change in heart rate at 3 mg/kg, iv as 30 mins infusion measured at 20 mins; format: organism-based, Oryctolagus cuniculus; conditions: in vivo; procedure, shortened: as §2
[19] = Plasma concentration in rat VERP model at 3 mg/kg, iv as 5 mins infusion measured 10 mins post dose; format: ADME, organism-based
Procedure, shortened: (§4)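 Rat VERP model, i.v. infusion over 5 min at 3 or 10 mg/kg. Plasma and brain concentrations measured 10 min after the end of infusion.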

[20] = Drug uptake in brain of rat VERP model at 3 mg/kg, iv as 5 mins infusion measured 10 mins post dose; format: ADME, organism-based; conditions: read-out: Drug uptake; procedure, shortened: as §4
[21] = Plasma concentration in rat VERP model at 10 mg/kg, iv as 5 mins infusion measured 10 mins post dose; format: ADME, organism-based; procedure, shortened: as §4
[22] = Drug uptake in brain of rat VERP model at 10 mg/kg, iv as 5 mins infusion measured 10 mins post dose; format: ADME, organism-based; conditions: read-out: Drug uptake; procedure, shortened: as §4
hERG (KCNH2) [23] = target: T2, hERG (KCNH2); assay: Inhibition of human ERG expressed in HEK293 cells at 10 uM by thallium flux assay; format: cell-based; conditions: HEK293 cells that express hERG
[24] = target: Voltage-gated inwardly rectifying potassium channel KCNH2 (Homo sapiens, UniProt Q12809); assay: Inhibition of human ERG expressed in HEK293 cells by thallium flux assay; format: cell-based
Voltage-gated inwardly rectifying potassium channel KCNH2, sequence (Q12809 whole entry): as the sequence (Q12809 whole entry) above

[25] = Stability in rat liver microsomes; format: ADME, Microsome
[26] = Pro-arrhythmic activity in rat assessed as plasma concentration required to increase 98 +/- 3% ventricular effective refractory period at 10 mg/kg, iv as 10 mins infusion; format: ADME, organism-based; procedure, shortened: as §1
Cytochrome P450 2C9 [27] = target: T3, Cytochrome P450 2C9; assay: Inhibition of CYP2C9 (unknown origin) at 1 uM; format: ADME
Cytochrome P450 2C19 [28] = target: T4, Cytochrome P450 2C19; assay: Inhibition of CYP2C19 (unknown origin) at 1 uM; format: ADME
hERG (KCNH2) [29] = target: T2, hERG (KCNH2); assay: Inhibition of human ERG expressed in HEK293 cells at 0.3 uM by thallium flux assay; format: cell-based; conditions: HEK293 cells that express hERG

T1 sequence (P22460 whole entry): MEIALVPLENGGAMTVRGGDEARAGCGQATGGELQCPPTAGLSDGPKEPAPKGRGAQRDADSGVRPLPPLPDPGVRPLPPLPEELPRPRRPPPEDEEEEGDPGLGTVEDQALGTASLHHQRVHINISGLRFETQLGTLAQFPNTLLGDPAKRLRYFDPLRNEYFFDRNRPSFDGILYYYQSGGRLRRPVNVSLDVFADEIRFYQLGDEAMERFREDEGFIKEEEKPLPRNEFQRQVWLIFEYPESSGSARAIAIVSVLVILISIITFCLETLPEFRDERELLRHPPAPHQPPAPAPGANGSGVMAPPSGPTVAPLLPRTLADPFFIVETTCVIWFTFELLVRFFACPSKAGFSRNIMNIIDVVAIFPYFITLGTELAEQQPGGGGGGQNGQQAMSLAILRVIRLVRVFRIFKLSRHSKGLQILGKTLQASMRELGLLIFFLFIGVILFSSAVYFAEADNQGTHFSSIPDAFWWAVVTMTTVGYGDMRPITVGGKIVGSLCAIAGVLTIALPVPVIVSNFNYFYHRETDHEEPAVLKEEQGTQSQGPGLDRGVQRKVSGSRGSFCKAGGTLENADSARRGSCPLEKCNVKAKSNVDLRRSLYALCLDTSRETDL

NC(=O)c1ccc(-c2cccc3nc(-c4cncnc4)nc(NCc4ccccn4)c23)cc1
inhibition [1]: 8%

c1ccc(-c2cccc3nc(-c4cn[nH]c4)nc(NCc4ccccn4)c23)cc1
IC50 [2]: 0.16 µM
inhibition at 1 µM (hERG (KCNH2) [3]): 88%

Clc1nc(NCc2ccccn2)c2cc(-c3ccccc3)ccc2n1
inhibition [1]: 14%

c1ccc(-c2cccc3nc(-c4cncnc4)nc(NCc4ccccn4)c23)cc1
IC50 [2]: 0.09 µM
clearance [4]: 0.276 L/h/kg
Vd [5]: 5.2 L/kg
half-life [6]: 15 h
half-life [7]: 3.5 h
bioavailability [8]: 6.3%
Activity (Rattus norvegicus): Non-Toxic
Activity (Oryctolagus cuniculus): 21.4%
concentration at 0.5 h [9]: 2.7 µM
remaining at 10 min [10]: 58%
remaining at 10 min [11]: 75%
inhibition (INH) (Cytochrome P450 2C9 [12]): Active
inhibition (INH) (Cytochrome P450 2C19 [13]): Active
Activity [14]: Non-Toxic
Time [15]: 13 ms
Activity [16]: -3.4%
Activity [17]: -3.8%
Activity [18]: -3.1%
concentration at 10 min [19]: 3.1 µM
concentration at 10 min [20]: 8.8 µM
concentration at 10 min [21]: 7.7 µM
concentration at 10 min [22]: 25 µM
inhibition at 10 µM (hERG (KCNH2) [23]): 43%

Cc1nc(NCc2ccccn2)c2c(-c3ccccc3)cccc2n1
inhibition [1]: 72%
IC50 [24]: 4.6 µM

N#Cc1ccc(-c2nc(NCc3ccccn3)c3c(-c4ccccc4)cccc3n2)cn1
IC50 [2]: 0.13 µM
inhibition at 1 µM (hERG (KCNH2) [3]): 51%

NC(=O)c1nc(NCc2ccccn2)c2c(-c3ccccc3)cccc2n1
inhibition [1]: 9%

Cc1n[nH]c(C)c1-c1nc(NCc2ccccn2)c2c(-c3ccccc3)cccc2n1
inhibition [1]: 20%

Fc1cccc(-c2cccc3nc(-c4cncnc4)nc(NCc4ccccn4)c23)c1
inhibition [1]: 37%

FC(F)(F)c1ccc(-c2cccc3nc(-c4cncnc4)nc(NCc4ccccn4)c23)cc1
IC50 [2]: 0.15 µM

COc1cncc(-c2nc(NCc3ccccn3)c3c(-c4ccccc4)cccc3n2)c1
IC50 [2]: 0.12 µM

Cc1noc(C)c1-c1nc(NCc2ccccn2)c2c(-c3ccccc3)cccc2n1
IC50 [2]: 0.09 µM
IC50 [24]: 3.1 µM

c1ccc(-c2cccc3nc(-c4ccncc4)nc(NCc4ccccn4)c23)cc1
IC50 [2]: 0.04 µM
IC50 [24]: 6.7 µM

Clc1nc(NCc2ccccn2)c2ccc(-c3ccccc3)cc2n1
inhibition [1]: 9%

Clc1nc(NCc2ccccn2)c2c(-c3ccccc3)cccc2n1
IC50 [2]: 0.07 µM
inhibition [1]: 86%
IC50 [24]: > 80 µM
Stability [25]: Unstable
clearance [4]: 0.492 L/h/kg
Vd [5]: 2.3 L/kg
half-life [6]: 7.3 h
half-life [7]: 1.9 h
bioavailability [8]: 10%
concentration at 10 min [26]: 26 µM
Activity (Rattus norvegicus): 98%
Activity (Oryctolagus cuniculus): 9%
concentration at 0.5 h [9]: 9.1 µM
Activity [16]: 0.1%
Activity [17]: -1%
Activity [18]: -3.2%

COc1ncc(-c2nc(NCc3ccccn3)c3c(-c4ccccc4)cccc3n2)cn1
IC50 [2]: 0.1 µM

N#Cc1nc(NCc2ccccn2)c2c(-c3ccccc3)cccc2n1
IC50 [2]: 0.05 µM
IC50 [24]: > 80 µM

Fc1ccc(-c2cccc3nc(-c4cncnc4)nc(NCc4ccccn4)c23)cc1
IC50 [2]: 0.25 µM

c1ccc(-c2cccc3nc(C4CC4)nc(NCc4ccccn4)c23)cc1
IC50 [2]: 0.17 µM

c1ccc(-c2cccc3nc(-c4cccnc4)nc(NCc4ccccn4)c23)cc1
IC50 [2]: 0.06 µM
remaining at 10 min [10]: 7%
remaining at 10 min [11]: 22%
inhibition (INH) (Cytochrome P450 2C9 [27]): Active
inhibition (INH) (Cytochrome P450 2C19 [28]): Active

c1ccc(-c2cccc3nc(-c4cncs4)nc(NCc4ccccn4)c23)cc1
IC50 [2]: 0.05 µM
IC50 [24]: 6.2 µM

FC(F)(F)c1nc(NCc2ccccn2)c2c(-c3ccccc3)cccc2n1
IC50 [2]: 0.08 µM
IC50 [24]: 10 µM

CN(C)c1nc(NCc2ccccn2)c2c(-c3ccccc3)cccc2n1
inhibition [1]: 59%
IC50 [24]: 2.5 µM

COCCNc1ncc(-c2nc(NCc3ccccn3)c3c(-c4ccccc4)cccc3n2)cn1
inhibition [1]: 20%

Cn1cncc1-c1nc(NCc2ccccn2)c2c(-c3ccccc3)cccc2n1
inhibition [1]: 41%
IC50 [24]: 2.7 µM

O=c1ccc(-c2nc(NCc3ccccn3)c3c(-c4ccccc4)cccc3n2)c[nH]1
IC50 [2]: 0.11 µM
inhibition at 0.3 µM (hERG (KCNH2) [29]): 91%

Clc1nc(NCc2ccccn2)c2cccc(-c3ccccc3)c2n1
inhibition [1]: 9%
